Experimental data from article PMC12392337 (Archives of toxicology, 2022).
Read-outs that look alike come from different tables or passages of the source.

Experiments:
wild-type TK6 cells = test: MultiFlow DNA damage assay, γH2A.X formation; format: cell-based, human; conditions: positive control at 25 and 50 ng/ml
[1] = system: CYP2A6-expressing TK6 cells; test: MultiFlow DNA damage assay, γH2A.X formation; format: cell-based, human; conditions: for BMD50 for γH2A.X induction: Bayesian benchmark dose modeling, model-averaged, CES 0.5, 24-h treatment
rats = conditions: cited from earlier work
[2] = system: CYP2A6-expressing TK6 cells; test: In vitro micronucleus assay; format: cell-based, human; conditions: for %MN response (in words): NDIPA and NDBA at concentrations up to 1 mM; for genotoxic potency relative to NMPA (BMD50 estimates, both endpoints): MN and γH2A.X BMD50 in CYP2A6-expressing TK6 cells, fold weaker than NMPA; for BMD50 for MN frequency: Bayesian benchmark dose modeling, model-averaged, CES 0.5, 24-h treatment
[3] = system: CYP2A6-expressing TK6 cells; test: Relative cytotoxicity; format: cell-based, human; conditions: for cytotoxicity at the highest concentration tested: 24 h, data not shown
[4] = system: CYP2A6-expressing TK6 cells; test: MultiFlow DNA damage assay, nuclear P53; format: cell-based, human; conditions: 24 h; for nuclear P53 response (in words): concentrations studied; for increase in nuclear P53 vs vehicle control: 100 μM
[5] = system: CYP2A6-expressing TK6 cells; test: Cell cycle analysis; format: cell-based, human; conditions: 24 h; for percentage of cells in G2/M phase: vehicle controls 21.6%
[6] = system: TK6 cells expressing CYP2A6; test: TK and HPRT gene mutation test; format: cell-based, human; conditions: Supplementary Table 1
[7] = system: TK6 cells expressing CYP1A1; test: In vitro micronucleus assay; format: cell-based, human; conditions: without S9; positive control B(a)P at 1 μM
[8] = system: TK6 cells expressing CYP3A4; test: In vitro micronucleus assay; format: cell-based, human; conditions: without S9; positive control lasiocarpine at 0.5 μM
[9] = system: TK6 cells expressing CYP2E1; test: In vitro micronucleus assay; format: cell-based, human; conditions: without S9; positive control NDMA at 10 μM
bacteria = conditions: cited from earlier work
TK6 cells = test: NDBA distribution between medium and cell lysate by UPLC-MS/MS; format: in vitro ADME, human; conditions: Supplementary Fig. 2
[10] = system: Salmonella typhimurium expressing human CYP2A6; conditions: cited from earlier work
[11] = system: human HepG2 cells overexpressing CYP2A6; test: MN assay in HepG2 cells; format: cell-based; conditions: Supplementary Fig. 1
[12] = system: TK6 cells transduced with CYP2A6, 1A1, 2E1, and 3A4; test: NDBA level in cell culture medium by UPLC-MS/MS; format: in vitro ADME, human; conditions: 12.5 μM, 24 h; CYP2A6, 1A1, 2E1, and 3A4 expressed in TK6 cells
Procedure, shortened: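 Cells were incubated 24 h with 12.5 μM test compound; wild-type cells in medium with rat or hamster S9 served as a metabolism reference. Medium was protein-precipitated with acetonitrile, centrifuged 12,000 × g for 5 min and run on C18 UPLC at 40 °C with a water/acetonitrile gradient (0.1% formic acid). Detection was ESI+ MRM at m/z 159.1 > 57.3 (LOD 6.8 nM), expressed relative to wild-type-cell medium (100%).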

[13] = 20 °C; no reference given; cited from earlier work
[14] = system: Chinese hamster V79 cells; conditions: exogenous microsomal activation system; ref Kuroki et al. 1977; cited from earlier work

Structure (SMILES): CO[C@@]12[C@H](COC(N)=O)C3=C(C(=O)C(C)=C(N)C3=O)N1C[C@@H]1N[C@@H]12 [mitomycin C, reference compound]
- γH2A.X response (in words) (wild-type TK6 cells): robust increase
- γH2A.X response (in words) ([1]; positive control at 25 and 50 ng/ml): robust increase

Structure (SMILES): CN(CCCC(=O)O)N=O [NMBA, N-nitroso-N-methyl-4-aminobutanoic acid]
- carcinogenicity (rats; rats, large doses in drinking water, ref Lijinsky et al. 1983): caused only bladder cancer
- %MN response (in words) ([2]; 24 h): concentration-dependent increases
- genotoxic potency relative to NMPA (BMD50 estimates, both endpoints) [2]: more than 100 fold
- cytotoxicity at the highest concentration tested ([3]; CYP2A6-expressing TK6 cells): 15–30%
- nuclear P53 response (in words) [4]: did not cause an increase
- percentage of cells in G2/M phase ([5]; 400 μM): 24.3%
- G2/M phase cell cycle arrest (in words) [5]: resulted in G2/M phase cell cycle arrest
- percentage of cells in S phase (in words) [5]: concurrent decrease
- concentration producing increased γH2A.X signals ([1]; 24 h, increased signals only above this concentration): above 100 μM

Structure (SMILES): CCCCN(CCCC)N=O [NDBA, N-nitrosodibutylamine]
- TK or HPRT gene mutations (in words) [6]: did not induce TK or HPRT gene mutations
- MN formation (in words) [7]: no effect
- MN formation (in words) [8]: no effect
- MN formation (in words) [9]: no effect
- %MN response (in words) ([2]; 24 h): did not cause any significant increase
- BMD50 for MN frequency [2]: could not be estimated
- relative nuclei count ([3]; 1 mM, CYP2A6-expressing TK6 cells): 50%
- Ames test result (bacteria; ref Bonfanti et al. 1990): positive
- Ames test result (bacteria; with metabolic activation by rodent S9, ref Inami et al. 2009): positive
- nuclear P53 response (in words) [4]: did not cause an increase
- G2/M phase cell cycle arrest (in words) ([5]; 1 mM): did not cause G2/M phase cell cycle arrest
- percentage of cells in G2/M phase (in words) ([5]; 1 mM): decreased
- percentage of cells in the sub-G1 phase (in words) ([5]; 1 mM): significantly increased
- NDBA in the cell culture medium (in words) (TK6 cells): most of the NDBA remains in the cell culture medium
- amount of NDBA in the cell lysate (in words) (TK6 cells): only a very limited amount of NDBA is found in the cell lysate
- BMD50 for γH2A.X induction [1]: could not be estimated
- mutagenicity in the Ames test with metabolic activation by CYP2A6 or CYP1A1 ([10]; ref Fujita and Kamataki 2001): mutagenic
- %MN frequencies (in words) [11]: did not increase %MN frequencies
- metabolism of NDBA (amount in medium vs wild-type TK6 cells) [12]: did not efficiently metabolize NDBA

Structure (SMILES): CCN(N=O)C(C)C [NEIPA, N-nitrosoethylisopropylamine]
- increase in %MN ([2]; 100 μM, 24 h): 3.6 fold
- %MN response (in words) ([2]; 24 h): concentration-dependent increases
- genotoxic potency relative to NMPA (BMD50 estimates, both endpoints) [2]: more than tenfold less genotoxic
- cytotoxicity at the highest concentration tested ([3]; CYP2A6-expressing TK6 cells): 15–30%
- increase in nuclear P53 vs vehicle control [4]: 1.5 fold
- lowest observed adverse effect level (LOAEL) for nuclear P53 increase [4]: 12.5 µM
- nuclear P53 response (in words) [4]: concentration-dependent increases
- percentage of cells in G2/M phase ([5]; 100 μM): 27.0%
- G2/M phase cell cycle arrest (in words) [5]: resulted in G2/M phase cell cycle arrest
- percentage of cells in S phase (in words) [5]: concurrent decrease
- γH2A.X response (in words) ([1]; 24 h treatment with nitrosamine): concentration-dependent increase

Structure (SMILES): CN(C)N=O [NDMA, N-nitrosodimethylamine, reference compound]
- MN formation (in words) [9]: significant increases in MN formation
- Ames test result (bacteria; ref Aiub et al. 2003): positive
- vapor pressure [13]: > 1 mm Hg

Structure (SMILES): CC(C)N(N=O)C(C)C [NDIPA, N-nitrosodiisopropylamine]
- mean tumor induction period (rats; 25 mg/kg dosing group, ref Lijinsky and Taylor 1979): 770 days
- mean tumor induction period (rats; 50 mg/kg dosing group, ref Lijinsky and Taylor 1979): 430 days
- carcinogenicity (rats; Sprague–Dawley rats, ref Lijinsky and Taylor 1979): weak carcinogen
- %MN response (in words) ([2]; 24 h): did not cause any significant increase
- BMD50 for MN frequency [2]: could not be estimated
- cytotoxicity ([3]; concentrations up to 1 mM, cell line not given): not cytotoxic
- nuclear P53 response (in words) [4]: did not cause an increase
- BMD50 for γH2A.X induction [1]: could not be estimated

Structure (SMILES): CN(N=O)c1ccccc1 [NMPA, N-nitrosomethylphenylamine]
- carcinogenicity (rats; rats, ref Kroeger-Koepke et al. 1983): potent esophageal carcinogen
- increase in %MN ([2]; 2.5 μM, 24 h): 2.0 fold
- %MN in treated cells relative to controls ([2]; 10 μM (highest concentration tested), 24 h): 2.8 fold
- %MN response (in words) ([2]; 24 h): concentration-dependent increases
- BMD50 for MN frequency [2]: 2.2 µM
- cytotoxicity at the highest concentration tested ([3]; CYP2A6-expressing TK6 cells): 15–30%
- mutagenicity in a standard Ames test (bacteria; ref Koepke et al. 1990): not mutagenic
- lowest observed adverse effect level (LOAEL) for nuclear P53 increase [4]: 1.25 µM
- nuclear P53 response (in words) [4]: concentration-dependent increases
- mutagenicity in V79 cells [14]: not mutagenic
- percentage of cells in G2/M phase ([5]; 10 μM): 32.9%
- G2/M phase cell cycle arrest (in words) [5]: resulted in G2/M phase cell cycle arrest
- percentage of cells in S phase (in words) [5]: concurrent decrease
- γH2A.X increase over control ([1]; 0.625 μM, 24 h): 1.3 fold
- BMD50 for γH2A.X induction [1]: 1.1 µM
- mutagenicity in Salmonella typhimurium expressing human CYP2A6 ([10]; ref Kushida et al. 2000): mutagenic
- vapor pressure [13]: > 1 mm Hg

Structure (SMILES): CCN(CC)N=O [NDEA, N-nitrosodiethylamine]
- increase in %MN ([2]; 100 μM, 24 h): 2.6 fold
- %MN response (in words) ([2]; 24 h): concentration-dependent increases
- genotoxic potency relative to NMPA (BMD50 estimates, both endpoints) [2]: more than tenfold less genotoxic
- cytotoxicity at the highest concentration tested ([3]; CYP2A6-expressing TK6 cells): 15–30%
- Ames test result (bacteria; ref Aiub et al. 2003): positive
- increase in nuclear P53 vs vehicle control [4]: 1.7 fold
- lowest observed adverse effect level (LOAEL) for nuclear P53 increase [4]: 25 µM
- nuclear P53 response (in words) [4]: concentration-dependent increases
- percentage of cells in G2/M phase ([5]; 100 μM): 25.1%
- G2/M phase cell cycle arrest (in words) [5]: resulted in G2/M phase cell cycle arrest
- percentage of cells in S phase (in words) [5]: concurrent decrease
- γH2A.X increase over control ([1]; 6.25 μM (lowest concentration tested), 24 h): 1.5 fold
- γH2A.X fluorescence signal increase over the controls ([1]; 100 μM, 24 h): 2.7 fold

Structure (SMILES): C/C=C(/C)C(=O)O[C@H]1CCN2CC=C(COC(=O)[C@@](O)([C@H](C)OC)C(C)(C)O)[C@H]12 [lasiocarpine, Lasiocarpine, reference compound]
- MN formation (in words) [8]: significant increases in MN formation
